Arbovirus inh – arbovirus infection inhibition. arbovirus infection cell-based antiviral screen. inhibition, % at 10 µM. 200,000 compounds, 0.37% hits. AID 1251; in the data active = inhibition above about 30%
Lmaj promast – reduces viability of Leishmania major promastigotes; resazurin fluorescence viability; inhibition, % at 10 µM; 200,000 compounds, 9% hits; AID 1063;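 note: promastigotes grown with compound for 44 hours at 28 °C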
Wee1 stabilizer – inhibitors of human Wee1 degradation; HeLa Luc-Wee1K328M stability, luciferase luminescence; 100% = proteasome inhibitor MG132 effect; P30291; reporter increase, % at 5 µM; 220,000 compounds, 1.2% hits; AID 1321;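 active = activation above the mean of all tested compounds plus 3 SD, set per screening run, cut at about 8.8% in these data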;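 note: cells exposed to compound for 20 h before luminescence read; 0% = DMSO alone and 100% = MG132 at 30 µM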
PKD1 kinase inh – inhibitors of human PKD1 kinase; 200,000 compounds, 0.056% hits; inhibition, % (test concentration not listed); PKD1 kinase fluorescence polarization assay; Q15139
Target sequence (Q15139 whole entry, looked up): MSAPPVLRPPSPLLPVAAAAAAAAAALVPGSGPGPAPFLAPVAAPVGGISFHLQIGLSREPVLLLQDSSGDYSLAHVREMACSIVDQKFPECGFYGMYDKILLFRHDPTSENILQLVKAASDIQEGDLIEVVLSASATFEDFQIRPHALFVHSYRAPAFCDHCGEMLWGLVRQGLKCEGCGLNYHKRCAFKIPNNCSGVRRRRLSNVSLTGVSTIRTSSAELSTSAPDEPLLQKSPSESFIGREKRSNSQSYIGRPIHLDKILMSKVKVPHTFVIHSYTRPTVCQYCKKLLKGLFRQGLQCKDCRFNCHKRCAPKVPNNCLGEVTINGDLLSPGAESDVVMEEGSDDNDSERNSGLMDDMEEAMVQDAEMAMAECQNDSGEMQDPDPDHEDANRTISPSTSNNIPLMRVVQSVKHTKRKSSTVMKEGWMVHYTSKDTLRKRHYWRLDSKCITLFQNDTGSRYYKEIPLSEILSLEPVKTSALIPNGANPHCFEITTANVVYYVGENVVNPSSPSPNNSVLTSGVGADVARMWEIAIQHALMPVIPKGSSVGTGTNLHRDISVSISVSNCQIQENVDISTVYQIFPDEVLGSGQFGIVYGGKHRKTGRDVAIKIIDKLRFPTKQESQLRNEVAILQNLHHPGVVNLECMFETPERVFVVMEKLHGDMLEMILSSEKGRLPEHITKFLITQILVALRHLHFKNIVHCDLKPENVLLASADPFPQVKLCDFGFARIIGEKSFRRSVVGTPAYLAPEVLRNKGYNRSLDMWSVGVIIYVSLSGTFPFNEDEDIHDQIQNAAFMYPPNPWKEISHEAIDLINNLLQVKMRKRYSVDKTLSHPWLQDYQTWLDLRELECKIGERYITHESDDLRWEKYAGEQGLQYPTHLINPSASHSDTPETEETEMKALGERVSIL
Rad51 HR inh – Rad51 (human) homologous recombination inhibition | Q06609 | hRad51 DNA strand exchange, fluorescence dequenching | inhibition, % at 10 µM | 200,000 compounds, 0.085% hits | AID 1385;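 active = inhibition above 40% at the single screening dose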;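 note: 0% = DMSO control wells and 100% = blanks with heterologous ssDNA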
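material = hRad51 filaments on single-stranded DNA | timing = filaments 15 min 37 °C, then compound 30 min | signal = FRET fluorescence dequenching, excitation 485 nm, emission 520 nm | benchmarks = control wells and blank wells on each plate | evaluation = percent inhibition relative to plate controls and blanks | compound = 10 µM final, single point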
CHOP inh – CHOP inhibition in unfolded protein response. CHO-K1 CHOP-promoter luciferase, tunicamycin-induced, 15-18 h. inhibition, % at 10 µM. 220,000 compounds, 3.8% hits;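 active = compounds that reduced the stress-induced luciferase reporter signal by more than about 70% of percent inhibition, limit read from the data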;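 note: 0% = tunicamycin plus vehicle and 100% = wells without tunicamycin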
Numbers without * were called inactive; x = no result shown. Compounds with a hit are over-represented: about 12% of the library has one in this group of screens. Cut-off read from the data, not from the text of the source, unless noted: active = inhibition above about 50%; inactive = the rest.

SMILES	Arbovirus inh	Lmaj promast	Wee1 stabilizer	PKD1 kinase inh	Rad51 HR inh	CHOP inh
Cn1c(SCCC#N)nnc1-c1ccccc1F	3	-8	2	1	9	-1
COC(=O)C1=CN(Cc2ccc(OC)cc2)C=C(C(=O)OC)C1c1ccsc1	-5	100*	1	0	-6	13
Cc1cc2oc(=O)cc(Cn3ncc(Cl)c(Cl)c3=O)c2cc1Cl	-22	100*	-1	8	x	105*
CCNC(=O)n1cc(-n2cncn2)c(-c2ccc(Cl)cc2)n1	1	3	2	-1	21	42
C=CC[n+]1ccc2ccccc2c1C	2	-4	4	-2	x	23
C=CCn1c(SCc2ccc(F)cc2)nc2c1c(=O)[nH]c(=O)n2C	-2	3	0	0	3	31
C/C(=C\c1ccco1)CN1CCN(Cc2ccc(C)o2)C(CCO)C1 (stereo not drawn)	-3	1	0	1	-3	24
Cc1ccc(C(=O)Nc2cccc(-c3nc4ncccc4o3)c2)cc1	x	x	2	x	21	21
Brc1ccc(Oc2nsnc2N2CCOCC2)cc1	8	-2	0	1	-6	84*
CCOc1ccc(Cc2n[nH]c(=S)n2Cc2ccccc2)cc1	6	10	-4	4	8	27
C=CC[n+]1ccc(/C=C2\C=Cc3cc(C)ccc3N2CC)c2ccccc21	-22	100*	-4	-4	29	75*
CCCCn1c(CCC(=O)O)nc2cc(S(=O)(=O)N(CC)CC)ccc21	x	x	0	x	-19	0
C(=N\Nc1nc(Nc2ccccc2)nc(N2CCOCC2)n1)/c1c[nH]c2ccccc12	-2	97*	-3	-4	1	43
CCCCCCCCC(=O)NNC(=O)c1c(O)c2ccccc2n(CC)c1=O	-21	-5	1	-1	-24	52
CCn1c(SCC(=O)Nc2sc3c(c2C#N)CCC(C(C)(C)C)C3)nnc1-c1ccco1 (stereo not drawn)	-15	-7	1	2	0	78*
O=C(N/N=C/c1cc([N+](=O)[O-])ccc1Cl)c1cc(-c2ccccc2)nc2ccccc12	x	x	-1	x	2	9
CCCCCOc1ccc2oc(=O)c3c(c2c1)CCCN3C(=O)CN1CCCC(C(=O)OCC)C1 (stereo not drawn)	-25	19	-2	3	-1	49
COc1cc(C(=O)O/N=C2\C=CC(=O)C=C2C)cc(OC)c1OC	-3	97*	2	-16	-5	94*
CCC(C(=O)NCc1ccncc1)c1ccccc1 (stereo not drawn)	-6	-4	0	6	6	8
Fc1ccc(-c2nc3c(-c4ccccc4)cnn3cc2CCN2CCOCC2)cc1	6	22	1	5	x	30
Cc1ccc(NC(=S)Nc2ccc(Cl)c(Cl)c2)c(OC(F)F)c1	-18	7	3	-8	-14	82*
CN1CCCN(S(=O)(=O)c2cccc(Cl)c2Cl)CC1	0	72*	2	-7	10	13
COCCNC(=O)C(c1ccc(Cl)cc1)N(C(=O)Cn1nnc2ccccc21)c1cccnc1 (stereo not drawn)	-8	-3	-1	1	-20	0
Cc1cccc(NC(=O)CN(c2ccc(C(C)C)cc2)S(=O)(=O)c2c(C)nn(C)c2C)n1	-10	18	-2	-10	1	38
Cc1cc(Sc2nc(N(C)C)nc(N(C)C)n2)nc(Cl)n1	6	4	-3	0	-10	45
SMILES	Arbovirus inh	Lmaj promast	Wee1 stabilizer	PKD1 kinase inh	Rad51 HR inh	CHOP inh
CCOC(=O)Nc1nn(-c2ccc(C)cc2)c(=O)c(C#N)c1C	-2	1	2	-6	25	22
Cc1ccc(S(=O)(=O)Oc2ccc(C)cc2/C=N/N=C2\NC(=O)C(C)S2)cc1 (stereo not drawn)	30*	8	-1	-2	5	31
O=C(COC(=O)c1ccc([N+](=O)[O-])s1)Nc1ccccc1	-9	38	0	-5	-4	-25
Cc1cc(C)c(OCCCCNCc2ccccc2)c(Cl)c1	-34	97*	3	1	-11	75*
Cc1ccc(S(=O)(=O)Nc2nc3ccccc3nc2NCc2ccco2)cc1	4	5	-1	-1	-5	10
CC(=O)NCc1ccc(C(=O)O)cc1	x	x	-2	x	x	-3
COC(=O)c1c(NC(=O)CSc2ccccc2N)sc(C)c1C	2	6	1	5	20	6
Cc1cc(C(=O)CSc2nnnn2C)c(C)n1CCc1ccc(F)cc1	0	-3	-3	2	1	-23
Cc1cc(SCC(=O)OCC(=O)NC(C)c2ccccc2)c(C)cc1Br (stereo not drawn)	5	51*	-1	12	1	43
O=C(NCc1ccccc1)C(Cc1ccccc1)NS(=O)(=O)c1cccc2nsnc12 (stereo not drawn)	-2	93*	-1	1	3	-13
Cc1nn(-c2cccc(Cl)c2)c2nc(-c3ccco3)cc(C(=O)O)c12	19	-2	-2	-3	-6	36
Cc1cc(C)nc(NC(=NCCc2c[nH]c3ccccc23)NC(=O)Nc2ccccc2)n1	6	73*	2	0	3	67
COc1ccc(CNC(=O)COc2ccc(C(=O)c3ccc(F)cc3)cc2)cc1	-3	20	-1	-4	4	-9
S=C(Nc1cccc(Cl)c1Cl)N1CCC2(CC1)OCCO2	1	-4	0	-8	-16	17
COc1ccc(NC(=O)/C(=C/c2ccc3c(c2)OCO3)NC(C)=O)cc1	-7	71*	1	-19	-13	-17
CCNC(=S)N1CCn2cccc2C1c1ccc(F)cc1 (stereo not drawn)	2	-7	-1	-2	8	4
O=C(C[n+]1ccc(/C=N/O)cc1)N(Cc1ccccc1)Cc1ccccc1	-2	-1	-2	-5	5	-5
COc1ccc(-c2ccc(SCC(=O)c3ccc(F)cc3)nn2)cc1OC	-4	63*	3	16	1	13
Cc1cc(C(=O)CCl)c(C)n1CCc1ccc(Cl)cc1	-22	101*	-1	-2	x	-4
CCCCn1c(-c2csc3c2CCCC3)n[nH]c1=S	-3	-4	6	-3	-4	12
O=C(Nc1ncc(Cc2cccc(C(F)(F)F)c2)s1)c1ccc(-c2cccc([N+](=O)[O-])c2)o1	4	91*	-1	6	-8	38
CCN(CC)CC(=O)Nc1cccc2c1C(=O)c1ccccc1C2=O	-10	9	-1	-5	3	77*
CCNC(=S)N/N=C/c1cccc(/C=N/NC(=S)NCC)c1	-3	-4	0	1	-1	-16
CC(NC(=O)OCc1ccccc1)C(=O)NCC(=O)NC(Cc1ccc(OC(C)(C)C)cc1)C(=O)OC(C)(C)C (stereo not drawn)	-6	53*	2	-6	x	37
Cc1ccc(C)c(NC(=O)C2C(c3ccccc3)C2(Cl)Cl)c1 (stereo not drawn)	-1	42	-4	-4	1	7

Bioassay records (PubChem)
